Eight compounds from ChEMBL document CHEMBL2057169, “Discovery of novel tricyclic compounds as squalene synthase inhibitors” (Bioorg Med Chem, 2012) can be followed below.

A word on the inhibition in vivo: it is the change of the read-out against control, counted positive when it falls. In general, IC50 refers to the concentration needed to halve the response being measured.

The subject of experiment [1] is marmosets. Put plainly: Lipid lowering effect in marmosets assessed as reduction in plasma total cholesterol level at 100 mg/kg, po administered once daily for 7 days. Type of experiment: functional. To be noted: Callitrichinae sp., in Callithrix jacchus, 168 h. An outline of the steps:
(§1)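 Common marmosets, n = 8 per group, matched for body weight and plasma lipids. They were dosed orally at 100 mg/kg in 0.5% methylcellulose (5 ml/kg) once daily for 7 days. Nonfasted blood was drawn before dosing and the morning after the last dose. HDL was precipitated, then its cholesterol assayed enzymatically; non-HDL = total minus HDL cholesterol. Change was expressed relative to pre-values.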

In experiment [2] the test system is marmosets. Kind of experiment: Lipid lowering effect in marmosets assessed as reduction in plasma triglyceride level at 100 mg/kg, po administered once daily for 7 days. To be noted: Callitrichinae sp., in Callithrix jacchus, 168 h. The class given is functional. The method, boiled down:
as §1

The test system of experiment [3] is Hepatocyte. Put plainly: Inhibition of cholesterol synthesis in rat hepatocytes assessed as formation of cholesterol using [14C]mevalonolactone as substrate after 1 hr by radioactivity assay. The class given is functional, cell-based. The method, boiled down: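 Rat hepatocytes isolated by two-step portal-vein perfusion (EGTA buffer, then 0.05% collagenase). Cells were kept if viability was over 80% by trypan blue and seeded at 10^6 cells/well in DMEM with 10% LPDS. Next day they got 5% LPDS medium with inhibitor at 0–3000 nM for 1 h at 37 °C, then [14C]mevalonolactone for 1 h. Lysates were saponified, [14C]cholesterol corrected by [3H]cholesterol recovery and BCA protein, and % inhibition taken versus 0 nM wells. Triplicate wells; three experiments.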

Experiment [4] deals with marmosets. Put plainly: Lipid lowering effect in marmosets assessed as reduction in plasma non HDL-cholesterol level at 100 mg/kg, po administered once daily for 7 days. The class given is functional. To be noted: Callitrichinae sp., in Callithrix jacchus, 168 h. The method, boiled down:
as §1

In experiment [5] the test system is marmosets. Put plainly: Lipid lowering effect in marmosets assessed as reduction in plasma HDL-cholesterol level at 100 mg/kg, po administered once daily for 7 days. The class given is functional. To be noted: Callitrichinae sp., in Callithrix jacchus, 168 h. An outline of the steps:
as §1

Experiment [6] has as its system Rattus norvegicus. Put plainly: Inhibition of cholesterol synthesis in Wistar rat liver assessed as reduction of [14C]-cholesterol level at 3 mg/kg, po administered as single dose measured after 1 hr by liquid scintillation counting. The class given is functional. An outline of the steps:
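Male Wistar rats, 6 weeks old, n = 4-6, dosed orally at 3 mg/kg in 0.5% methylcellulose, with equimolar NaOH or NaHCO3 added; vehicle-only controls. At 1 h, [14C]mevalonic acid (5 µCi/5 ml/kg) was given ip, and rats were killed 1 h later.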

Experiment [7] deals with T1, Squalene synthase (Rattus norvegicus, UniProt Q02769).
T1 sequence (Q02769 whole entry): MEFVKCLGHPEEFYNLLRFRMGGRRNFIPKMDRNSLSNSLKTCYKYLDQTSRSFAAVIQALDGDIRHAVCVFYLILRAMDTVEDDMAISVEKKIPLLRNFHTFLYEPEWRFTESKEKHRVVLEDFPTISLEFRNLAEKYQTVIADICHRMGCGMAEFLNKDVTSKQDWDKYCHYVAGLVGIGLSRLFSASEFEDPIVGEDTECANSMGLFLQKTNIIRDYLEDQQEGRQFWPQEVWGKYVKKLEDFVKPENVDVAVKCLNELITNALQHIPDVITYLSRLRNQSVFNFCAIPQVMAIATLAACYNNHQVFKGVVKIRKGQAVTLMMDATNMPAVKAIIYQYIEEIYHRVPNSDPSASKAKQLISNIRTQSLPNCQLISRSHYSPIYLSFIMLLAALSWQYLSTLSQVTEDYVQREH
Put plainly: Inhibition of squalene synthase in rat hepatic cells. Type of experiment: cell-based.

Consider `COc1cccc([C@H]2O[C@H](CC(=O)N3CCC(CC(=O)O)CC3)c3cccn3-c3ccc(Cl)cc32)c1OC`, for which the inhibition in vivo at 100 mg/kg in experiment [1] is 4%; in experiment [2] it was 28%; in experiment [4], 9%; in experiment [5], -11%. Further, in experiment [3], the IC50 worked out at 0.049 µM.

Turning to `COc1cccc([C@H]2O[C@H](CCC(=O)N3CCC[C@H](C(=O)O)C3)c3cccn3-c3ccc(Cl)cc32)c1OC`, the inhibition in vivo at 3 mg/kg in experiment [6] is 53%. Besides, the inhibition in vivo at 100 mg/kg in experiment [1] was 9%; in experiment [2], 21%; in experiment [4], 23%; in experiment [5], -21%. For the same compound, the values for the IC50 in experiment [7] and in experiment [3] were 0.0014 µM and 0.07 µM, respectively.

Regarding `COc1cccc([C@H]2O[C@H](CCn3cc(CC(=O)O)nn3)c3cccn3-c3ccc(Cl)cc32)c1OC`, the inhibition in vivo at 3 mg/kg in experiment [6] worked out at 66%. The inhibition in vivo at 100 mg/kg in experiment [1] is 10%; in experiment [2] it was 24%; in experiment [4], 21%; in experiment [5], -8%. Also, the values for the IC50 in experiment [7] and in experiment [3] were 0.00051 µM and 0.024 µM, respectively.

Consider `COc1cccc([C@H]2O[C@H](CCn3ccc(CC(=O)O)n3)c3cccn3-c3ccc(Cl)cc32)c1OC`, for which the inhibition in vivo at 3 mg/kg in experiment [6] worked out at 64%. Further, the inhibition in vivo at 100 mg/kg is 27% in experiment [1], 16% in experiment [2], 52% in experiment [4] and -10% in experiment [5]. Moreover, the IC50 in experiment [7] turned out to be 0.0013 µM; in experiment [3] it was 0.058 µM.

On to `COc1cccc([C@H]2O[C@H](CCn3nnc(CC(=O)O)n3)c3cccn3-c3ccc(Cl)cc32)c1OC`, for which, in experiment [6], the inhibition in vivo at 3 mg/kg worked out at 86%. For the same compound, the inhibition in vivo at 100 mg/kg amounted to 14% in experiment [1], 12% in experiment [2], 21% in experiment [4] and 6% in experiment [5]. Also, the IC50 in experiment [7] came to 0.0011 µM; in experiment [3], 0.036 µM.

In the case of `COc1cccc([C@H]2O[C@H](CCn3nnc(C4(C(=O)O)CC4)n3)c3cccn3-c3ccc(Cl)cc32)c1OC`, the inhibition in vivo at 3 mg/kg in experiment [6] amounted to 53%. For the same compound, the IC50 turned out to be 0.0017 µM in experiment [7] and 0.052 µM in experiment [3].

Regarding `COc1cccc([C@H]2O[C@H](CCn3nnc(COC(C)(C)C(=O)O)n3)c3cccn3-c3ccc(Cl)cc32)c1OC`, the inhibition in vivo at 3 mg/kg in experiment [6] worked out at 51%. Further, the IC50 in experiment [7] was found to be 0.0025 µM; in experiment [3] it was 0.01 µM.

Turning to `COc1cccc([C@H]2O[C@H](CC(=O)N3CCC(CC(=O)O)CC3)C(=O)N(CC(C)(C)COC(C)=O)c3ccc(Cl)cc32)c1OC` [LAPAQUISTAT ACETATE], the inhibition in vivo at 100 mg/kg worked out at 23% in experiment [1], 25% in experiment [2], 29% in experiment [4] and 14% in experiment [5].
